One test concerns HOP-62. Briefly: Antiproliferative activity against human HOP62 cells. The test is classed as functional, cell-based. In outline:
(§1)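 Cells cultured in RPMI 1640 with 10% heat-inactivated FCS, 3 mM HEPES, 5% CO2, 37 °C; NFF are primary neonatal foreskin fibroblasts. Cells were seeded at 5 × 10^3/well and left to adhere overnight. They were exposed to compound for 24 h, then the medium was replaced and cells grown a further 72 h. Survival was read by SRB staining at 564 nm, giving IC50.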

A further test concerns DU-145. Briefly: Antiproliferative activity against human DU145 cells. In kind it is functional, cell-based. In outline: as §1
A further test relates to SK-MEL-5. Description: Antiproliferative activity against human SK-Mel-5 cells. In kind it is functional, cell-based. In outline:
as §1

The subject of another test is COLO 205. Briefly: Antiproliferative activity against human Colo205 cells. The test is classed as functional, cell-based. The essentials:
as §1

The subject of the next test is T47D. Description: Antiproliferative activity against human T-47D cells. The test is classed as functional, cell-based. In outline:
as §1

Test [1] deals with A549. Briefly: Induction of p21 expression in human A549 cells after 24 hrs. In kind it is functional, cell-based. The essentials:
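A549 cells were treated 24 h with 0.05, 0.5 or 5 µg/mL compound or vehicle. Lysates were made by sonication in 1% SDS/20% glycerol/10 mM Tris pH 7.4 buffer, and protein was quantified by BCA. Then 30 µg was run on 15% SDS-PAGE and immunoblotted for p21WAF1/Cip1 (1:1000), with GAPD (1:10 000) as reference, using chemiluminescence detection.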

A further test deals with HT-29. Briefly: Antiproliferative activity against human HT29 cells. The test is classed as functional, cell-based. The essentials: as §1
In test [2] the test system is MM96L. Briefly: Antiproliferative activity against human MM96L cells. The test is classed as functional, cell-based. The essentials: as §1
The nature of test [3]: Antiproliferative activity against human JAM cells. In kind it is functional, cell-based. In outline:
as §1

The next test relates to MCF7. Briefly: Antiproliferative activity against human MCF7 cells. The test is classed as functional, cell-based. The essentials:
as §1

Another test has as its system SK-MEL-28. Briefly: Antiproliferative activity against human SK-Mel-28 cells. The test is classed as functional, cell-based. The essentials:
as §1

A further test relates to A549 (Homo sapiens). Briefly: Induction of p21 expression in human A549 cells.
Test [4] has as its system A549. Description: Antiproliferative activity against human A549 cells. The test is classed as functional, cell-based. The essentials: as §1
Test [5] relates to NFF. Description: Antiproliferative activity against human NFF cells. In kind it is functional, cell-based. The essentials:
as §1

The next test relates to PC-3. Description: Antiproliferative activity against human PC3 cells. In kind it is functional, cell-based. The essentials:
as §1

The next test concerns C180-13S. Briefly: Antiproliferative activity against human C180-13S cells. In kind it is functional, cell-based. In outline:
as §1

Test [6] can be described thus: Antiproliferative activity against human H520 cells. To be noted: NCI-H520. In kind it is functional, cell-based. In outline: as §1
Test [7] concerns MM96L. Briefly: Effect on cell morphology in human MM96L cells at 3 ug/mL after 24 hrs. In kind it is functional, cell-based.
The nature of test [8]: Antiproliferative activity against human LSP M2 cells. In kind it is functional, cell-based. The essentials:
as §1

Test [9] can be described thus: Antiproliferative activity against human AF6 cells. The test is classed as functional, cell-based. The essentials:
as §1

A short description of test [10]: Antiproliferative activity against human MM604 cells. The test is classed as functional, cell-based. The essentials: as §1
Test [11] in a line: Antiproliferative activity against human D17 cells. In kind it is functional, cell-based. The essentials: as §1
Test [12] is described as follows: Antiproliferative activity against human Mel RM cells. The test is classed as functional, cell-based. The essentials:
as §1

Test [13] has as its system NFF. Briefly: Selectivity index, IC50 for D17 over IC50 for NFF cells. The test is classed as functional, Homo sapiens.
For a further test, the system named is A2058. Briefly: Antiproliferative activity against human A2058 cells. In kind it is functional, cell-based. In outline:
as §1

Test [14] can be described thus: Antiproliferative activity against human AO7 RM cells. The test is classed as functional, cell-based. In outline: as §1
In test [15] the test system is NFF. Briefly: Selectivity index, IC50 for A2058 over IC50 for NFF cells. The test is classed as functional, Homo sapiens.
A further test relates to HeLa. Description: Antiproliferative activity against human HeLa cells. In kind it is functional, cell-based. In outline: as §1
Test [16] deals with NFF. Briefly: Selectivity index, IC50 for MM470 over IC50 for NFF cells. In kind it is functional, Homo sapiens. In outline: (§2)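 Selectivity index: IC50 for normal neonatal foreskin fibroblasts (NFF) relative to IC50 for each cancer line, both from the same survival assay. Cells grown in RPMI 1640 with 10% heat-inactivated FCS at 37 °C and 5% CO2, plated at 5 × 10^3 cells/well and left to adhere overnight. Compound exposure 24 h, then removed and cells regrown 72 h in fresh medium. Fixed with methylated spirits, stained with sulforhodamine B, read at 564 nm.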

In a further test the test system is DO4. Briefly: Antiproliferative activity against human DO4 cells. The test is classed as functional, cell-based. The essentials:
as §1

The test system of test [17] is NFF. Description: Selectivity index, IC50 for LSP M2 over IC50 for NFF cells. In kind it is functional, Homo sapiens. The essentials:
as §2

Test [18] concerns NFF. Briefly: Selectivity index, IC50 for DO4 over IC50 for NFF cells. The test is classed as functional, Homo sapiens.
Test [19] has as its system NFF. Description: Selectivity index, IC50 for Mel FH over IC50 for NFF cells. The test is classed as functional, Homo sapiens. In outline: as §2
The test system of test [20] is NFF. Description: Selectivity index, IC50 for Mel RM over IC50 for NFF cells. In kind it is functional, Homo sapiens. In outline:
as §2

Test [21] relates to NFF. Description: Selectivity index, IC50 for MM329 over IC50 for NFF cells. In kind it is functional, Homo sapiens. The essentials:
as §2

For test [22], the system named is NFF. Description: Selectivity index, IC50 for MM604 over IC50 for NFF cells. In kind it is functional, Homo sapiens. The essentials:
as §2

Test [23] is described as follows: Antiproliferative activity against human MM329 cells. In kind it is functional, cell-based. The essentials: as §1
Test [24] relates to MM96L. Briefly: Induction of histone H4 acetylation in human MM96L cells. The test is classed as functional, cell-based. In outline: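 MM96L melanoma cells were exposed for 8 h to 0.05, 0.5 or 5 µg/mL compound, with DMSO vehicle and untreated controls. Histones were extracted and resolved by TAU gel electrophoresis to separate non-, mono-, di-, tri- and tetra-acetylated histone H4.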

Test [25] deals with NFF. Description: Selectivity index, IC50 for HeLa over IC50 for NFF cells. The test is classed as functional, Homo sapiens.
For test [26], the system named is NFF. Description: Selectivity index, IC50 for D11 over IC50 for NFF cells. The test is classed as functional, Homo sapiens.
Test [27] can be described thus: Antiproliferative activity against human D11 cells. In kind it is functional, cell-based. In outline:
as §1

Test [28] can be described thus: Antiproliferative activity against human D14 cells. In kind it is functional, cell-based. The essentials:
as §1

In test [29] the test system is NFF. Briefly: Selectivity index, IC50 for MM229 over IC50 for NFF cells. The test is classed as functional, Homo sapiens. In outline:
as §2

The test system of test [30] is NFF. Briefly: Selectivity index, IC50 for AF6 over IC50 for NFF cells. In kind it is functional, Homo sapiens.
The nature of test [31]: Antiproliferative activity against human MM229 cells. The test is classed as functional, cell-based. The essentials:
as §1

The subject of test [32] is NFF. Description: Selectivity index, IC50 for D14 over IC50 for NFF cells. In kind it is functional, Homo sapiens.
The subject of test [33] is NFF. Description: Selectivity index, IC50 for AO7 RM over IC50 for NFF cells. In kind it is functional, Homo sapiens.
Test [34] is described as follows: Antiproliferative activity against human Mel FH cells. In kind it is functional, cell-based. In outline:
as §1

Test [35] is described as follows: Antiproliferative activity against human MM470 cells. In kind it is functional, cell-based. The essentials: as §1

SMILES strings stand for the structures. Activity calls are given as the source filed them. The rule behind the calls is not given here.

With `O=C(CCCCC[C@H](NC(=O)c1cc2ccccc2[nH]1)C(=O)Nc1cccc2cccnc12)NO`, the 50% inhibitory concentration (IC50) (as a rule, the concentration needed to halve the response being measured) with HOP-62 turned out to be 0.063 µM; in the test with DU-145 it was 0.022 µM; with SK-MEL-5, 0.018 µM; in the test with COLO 205, 0.102 µM; in the test on T47D, 0.019 µM; in the test on HT-29 it was 0.079 µM. In addition, the IC50 in the test with MM96L [2] was determined as 0.021 µM; in test [3], 0.048 µM; with MCF7, 0.019 µM; in the test on SK-MEL-28, 0.033 µM; in the test on A549 [4], 0.069 µM; with NFF [5] it was 0.337 µM. Also, the concentration for half-maximal inhibition (IC50) came out at 0.148 µM in the test on PC-3, 0.02 µM in the test on C180-13S and 0.026 µM in [6]. The outcome in the test on A549 [1] and with A549 (Homo sapiens) was Active.

For `CN(C)c1ccc(C(=O)N[C@@H](CCCCCC(=O)NO)C(=O)NCc2ccccc2)cc1`, the half-inhibitory concentration (IC50) in the test on MM96L [2] is 1.6 µM; with NFF [5], 12 µM. Moreover, the outcome in the test with MM96L [7] was Active.

With `CN(C)c1ccc(C(=O)NC(CCCCCC(=O)NO)C(=O)NCc2ccccc2)cc1` (centres undefined), the IC50 in [8] was found to be 0.45 µM; in [9], 0.3 µM; in test [10], 0.01 µM; in test [11] it was 0.06 µM; in test [12], 0.95 µM; with A2058, 0.1 µM. Also, the IC50 in test [14] is 0.18 µM; in the test on HeLa it was 0.09 µM; in the test with DO4, 0.12 µM; with MM96L [2], 0.13 µM; in the test on SK-MEL-28 it was 0.06 µM; in [23] it was 0.06 µM. The 50% inhibitory concentration (IC50) was determined as 0.3 µM in test [27]; 0.26 µM in test [28]; 0.87 µM in the test on NFF [5]; 0.6 µM in [31]; 0.08 µM in test [34]; 0.09 µM in [35]. The “Ratio IC50” value in the test on NFF [13] was 14.5; with NFF [15], 8.7; in the test with NFF [16], 9.7; with NFF [17], 1.9; in the test on NFF [18], 7.3; in the test with NFF [19] it was 10.9. Further, the “Ratio IC50” value in the test with NFF [20] is 0.9; in the test with NFF [21] it was 14.5; in the test on NFF [22], 87; in the test on NFF [25], 9.7; in the test with NFF [26], 2.9; in the test with NFF [29], 1.5. In addition, the “Ratio IC50” value in the test on NFF [30] is 2.9; in the test on NFF [32], 3.3; in the test with NFF [33] it was 4.8. The Activity result in the test on MM96L [24] is “Dose-dependent effect”.
